Assay outcomes: PubChem, several laboratories
APP 5'UTR act = activates APP 5'UTR luciferase reporter; 190,000 tested, 1% active; SH-SY5Y APP 5'UTR luciferase reporter, luminescence; zero percent = DMSO vehicle wells; activation, % at 2 µM; AID 1276;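 active = activation above a set limit, based on mean plus 3 SD of controls, cut at about 140% in these data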
FLuc act counter = affects firefly luciferase, flagging false hits in luciferase stimulation screens | ATPlite luciferase biochemical, luminescence, 10 min; 0 = ATP-free wells, 1 = DMSO control | activation factor at 10 µM | 200,000 tested, under 10 active | AID 1027 | P08659;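 active = luciferase activation factor, scaled between plate controls, of at least 2 with compound at 10 µM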
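Assay system: Luciferase/luciferin detection reagent, cell-free biochemical luciferase assay / Also added: ATP substrate / Schedule: 10 min at ambient temperature / Measured by: luminescence measurement of luciferase light output / Benchmarks: low control with PBS replacing ATP, high control enzyme plus ATP without compound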
STAT1 activator = STAT1 signaling activation; NIH 3T3 STAT1-luciferase reporter, IFN-gamma, luminescence; 100% = IFN-gamma alone, no compound; activation (% of control), % at 5.5 µM; 200,000 tested, 2.6% active; AID 932;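 active = activation above the screen-wide mean activation plus 3 SD, cut at about 130% in these data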;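 also: raw ratio to IFN-gamma control signal so 100% means no change and 0% no light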
NF-kB neuron act = raises NF-kB expression in human neuronal cells; NF-kB reporter expression; active compounds read high; fold change at 12.5 µM; 190,000 tested, 1.6% active; in the data active = fold change above about 3.3
Rad51 HR inh = Rad51 (human) homologous recombination inhibition; 200,000 tested, 0.085% active; hRad51 DNA strand exchange, fluorescence dequenching; AID 1385; inhibition, % at 10 µM; Q06609;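 active = inhibition above 40% at the single screening dose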;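 also: 0% = DMSO control wells and 100% = blanks with heterologous ssDNA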
Target sequence (Q06609 whole entry, looked up): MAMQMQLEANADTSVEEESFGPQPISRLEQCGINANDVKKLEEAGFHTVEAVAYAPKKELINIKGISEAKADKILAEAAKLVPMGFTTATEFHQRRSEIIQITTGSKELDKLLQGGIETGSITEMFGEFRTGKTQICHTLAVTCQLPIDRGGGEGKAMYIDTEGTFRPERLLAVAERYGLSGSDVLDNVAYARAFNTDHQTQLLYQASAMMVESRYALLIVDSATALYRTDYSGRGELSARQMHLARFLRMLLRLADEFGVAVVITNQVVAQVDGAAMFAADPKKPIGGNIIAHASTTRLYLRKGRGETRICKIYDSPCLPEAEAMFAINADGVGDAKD
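System: hRad51 filaments on single-stranded DNA; reagent: Fluorescein- and BHQ1-tagged 47-mer duplex; compound dosing: one concentration, 10 µM final; timing: filaments 15 min 37 °C, then compound 30 min; measured by: fluorescein emission 520 nm, excitation 485 nm; benchmarks: per-plate controls and blanks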
FLuc inh counter = inhibits firefly luciferase, flagging false hits in luciferase inhibition screens. P08659. ATPLite firefly luciferase biochemical luminescence, 10 min. inhibition, % at 10 µM. 200,000 tested, 1.5% active;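 active = inhibition above about 50% when tested at 10 µM, limit read from the data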
* hit, by the source's call; · = not tested or not shown. A selection: hits, their analogues and other compounds. The true share with any hit is near 3.9%.

SMILES | APP 5'UTR act | FLuc act counter | STAT1 activator | NF-kB neuron act | Rad51 HR inh | FLuc inh counter
COc1cccc(/C=C/C(=O)Nc2ccc3c(c2)OCCO3)c1OC | 205.0* | 0.1 | 75.9 | 8.64* | 1.0 | 92.6*
O=c1[nH]c(=O)n([C@H]2C[C@H](O)[C@@H](CO)O2)cc1C(F)(F)F | -58.6 | 1.1 | 108.8 | 5.41* | -7.4 | -8.7
O=C(CSC1=NCCN1)Nc1cccc(C(F)(F)F)c1 | -1.8 | 1 | 141.6* | 1.22 | 3.7 | -2.3
Cc1cc(C(=O)NCc2ccccc2Cl)n(-c2ccccc2)n1 | · | · | · | · | 9.7 | ·
COc1cc(/C=N/Nc2cccc3cccnc23)cc(OC)c1O | 36.3 | 0.1 | 112.1 | 2.48 | 36.0 | 85.9*
CC(C)(C)N=Cc1cc(-c2ccccc2)sc1O | · | 0.8 | 138.5* | 3.26 | 5.8 | 17.3
O=C(Nc1nc2ccccc2[nH]1)C1CCC1 | 37.6 | 0.7 | 127.0 | 0.95 | -2.2 | 29.9
Cc1cc(=O)n2[nH]c(-c3ccc(C(C)(C)C)cc3)cc2n1 | 16.0 | 0.6 | 105.6 | 5.08* | 14.6 | 40.1
Cc1oncc1-c1csc(-c2ccccc2Cl)n1 | 21.8 | 1 | 143.0* | 1.28 | -2.9 | -3.7
COc1ccc(-n2c(SCC(=O)Nc3cccc(S(N)(=O)=O)c3)nc3ccccc3c2=O)cc1OC | · | · | · | · | 21.3 | ·
CCn1nnnc1SCC(=O)c1ccc2c(c1)OCCO2 | 33.3 | 0.9 | 116.6 | 1.82 | · | 13.4
N/C(=N\OC(=O)c1cccc([N+](=O)[O-])c1)c1ccccn1 | 77.2 | 0.3 | 132.9* | 2.31 | 14.9 | 66.7*
Cn1ncc2c1ncn1nc(CCc3ccccc3)nc21 | 29.3 | 0.9 | 142.5* | 3.8* | -1.3 | 10.0
Cc1ccc(OCC(=O)Nc2cnn(CCCC(=O)O)c2)c([N+](=O)[O-])c1 | -10.3 | 1.1 | 99.1 | 1.03 | · | -6.7
COc1ccc(/C(C)=N/NC(=O)C2CC2)cc1 | 9.7 | 0.9 | 104.5 | 1.18 | -108.3 | 7.3
O=C(Nc1ccccn1)c1onc2c1CCCC2 | 149.6* | 0.1 | 102.6 | 1.08 | 21.3 | 86.7*
Nc1cc(-c2ccc(Cl)cc2)nn1S(=O)(=O)c1ccc(Cl)cc1 | 4.9 | 1 | 95.5 | 1.27 | -1.7 | -2.1
Cc1ccc(C)c(N2CCN(c3ccncc3N)CC2)c1 | · | · | · | · | 9.8 | ·
CC(=O)OCC(=O)[C@@]1(O)CC[C@H]2[C@@H]3CCC4=CC(=O)CC[C@]4(C)[C@H]3[C@@H](O)C[C@@]21C | 59.0 | 1 | 117.0 | 0.5 | -6.5 | -4.4
FC(F)(F)c1cc(Cl)c2nc(-c3ccccc3)cn2c1 | 163.5* | 0.6 | 122.8 | 10.7* | 16.7 | 41.3
Cc1nc2cc(Nc3nnc(-c4ccccc4)c4ccccc34)ccc2n1C | 59.0 | 0.1 | 124.4 | 1.87 | 8.1 | 92.0*
O=C(c1ccccc1)c1cc(F)c(N2CCOCC2)cc1Cl | 11.3 | 1.1 | 106.3 | 1.28 | -4.9 | -8.1
COc1ccc(-c2cc(-c3ccc(OC)cc3)nc(-c3ccc4c(c3)NC(=O)CO4)c2)cc1 | -8.0 | 1 | 93.0 | 1.07 | -2.4 | -3.4
CSCC[C@H](NC(=O)Nc1cccc(Br)c1)C(=O)O | · | · | · | · | -2.0 | ·
Cn1c(-c2ccc(Cl)cc2)cnc1N | 11.7 | 1 | 96.3 | 1.36 | -0.4 | -1.9
SMILES | APP 5'UTR act | FLuc act counter | STAT1 activator | NF-kB neuron act | Rad51 HR inh | FLuc inh counter
CCOC(CCn1c(SCc2cccc([N+](=O)[O-])c2)nc2ccccc2c1=O)OCC | -5.8 | 1 | 99.6 | 0.55 | · | -3.5
Oc1c(Cl)cc(Cl)cc1C1=NNC(c2ccc(Cl)cc2)C1 (stereo not drawn) | 47.8 | 1 | 100.3 | 1.01 | 21.7 | 2.0
CSc1nnc2c(n1)[nH]c1c(C)cccc12 | 17.0 | 1 | 118.3 | 1.43 | -0.9 | -2.1
O=C(Nc1ccc(Br)c(Cl)c1)c1ccco1 | 80.8 | 1 | 135.4* | 2.6 | -3.9 | 0.3
O=C1NC(=O)C2(COC(c3cccc([N+](=O)[O-])c3)OC2)S1 (stereo not drawn) | 3.1 | 1 | 103.5 | 1.21 | 3.7 | 0.5
COc1cccc(/C=N/NC(=S)Nc2cccc(C(=O)O)c2)c1 | 16.2 | 0.5 | 83.6 | 1.56 | -2.5 | 52.7*
CCOc1ccc(NC(=O)CN(c2ccc(OC)cc2)S(C)(=O)=O)cc1 | 34.9 | 1 | 120.9 | 2.13 | 5.0 | 3.2
COc1ccc(C2=NN(C(C#N)c3ccc(OC)c(OC)c3)C(c3ccccc3)C2)cc1 (stereo not drawn) | 155.1* | 1 | 124.5 | 6.13* | -4.2 | 4.1
C=CCN=c1scc(-c2ccc3c(c2)NC(=O)CO3)n1/N=C(\C)c1ccccn1 | -51.6 | 1.1 | 80.5 | 0.75 | -1.2 | -6.9
CCOc1cccc(C(=O)NC(=S)Nc2ccc3c(c2)OCCO3)c1 | 24.7 | 0.8 | 110.9 | 1.86 | 5.4 | 15.9
Cc1cccc(OCC(=O)Nc2ccc3c(c2)OCO3)c1C | 25.6 | 0.9 | 100.4 | 1.22 | 0.9 | 7.4
C=CCN=c1scc(-c2ccccc2)n1/N=C/c1ccccn1 | 99.3 | 0.6 | 214.7* | 7.47* | -5.5 | 44.7
Cc1sc(NC(=S)Nc2ccc(F)cc2)c(C(N)=O)c1C | 8.6 | 1 | 99.4 | 1.09 | -0.5 | -3.3
C/C(=C\C(=O)c1cccnc1)Nc1ccc(O)cc1 | · | 0.8 | 113.0 | 0.68 | 3.3 | 18.2
O=C(Nc1ccccc1C(=O)N/N=C/c1ccco1)c1ccc(F)cc1 | 8.2 | 0.2 | 94.2 | 1.14 | · | 80.1*
Cc1ccc(C(=O)/C=C/Nc2cccc(O)c2)cc1 | 138.4* | 0 | 92.4 | 13.3* | -13.1 | 95.7*
Cc1ccc(Cc2ccc(C(=O)NNC(N)=S)o2)cc1 | 19.9 | 1 | 98.0 | 1.33 | 12.2 | -4.0
CC1CCN(c2ccc(NC(=S)NC(=O)c3ccco3)cc2)CC1 | 15.1 | 0.9 | 106.7 | 1.8 | 9.0 | 13.8
Cc1oc(-c2ccc3c(c2)OCCO3)cc1C(=O)NCC(=O)O | 26.0 | 0.7 | 115.7 | 1.51 | 6.0 | 31.9
CCCNC(=O)c1cc(-c2ccc(Br)cc2)on1 | 9.6 | 0.9 | 119.7 | 3.63* | · | 9.5
COC(=O)CCC(=O)c1oc2ccc(OC)cc2c1N | -64.1 | 0.4 | 110.9 | 1.75 | 4.7 | 56.0*
O=C(Nc1ccc(N2CCOCC2)c(Cl)c1)c1ccco1 | 113.2 | 0.4 | 148.6* | 3.44* | · | 59.1*
N#C/C(=N\Nc1cccc(C(F)(F)F)c1)C(=O)c1ccsc1 | · | · | · | · | -12.5 | ·
CC(C(=O)Nc1ccccc1)N(c1cccc(Cl)c1)S(C)(=O)=O (stereo not drawn) | 2.9 | 1 | 104.2 | 1.23 | 12.6 | -0.5
CCOc1ccc(C(=O)Nc2nc3ccccc3[nH]2)cc1OCC | 27.4 | 0.9 | 117.3 | 1.07 | 0.9 | 6.0
COc1ccc(C)c2sc(=NC(=O)c3ccccc3)n(C)c12 | 31.7 | 0.8 | 119.9 | 3.59* | · | 17.3
CCCc1ccc(OCc2nc(-c3ccc(NC(=O)c4ccco4)cc3)no2)cc1 | 60.8 | 0.8 | 133.0* | 2.3 | -9.3 | 20.8
CCOC(=O)C[C@H]1c2cc(F)ccc2S(=O)(=O)N1Cc1ccc(OC)cc1 | · | · | · | · | 3.0 | ·
C=CCN1C(=O)/C(=C/c2ccc(OC(C)=O)c(OCC)c2[N+](=O)[O-])SC1=S | -10.7 | 0.9 | 92.0 | 0.74 | -28.3 | 9.4
